Series [1] deals with Plasmodium berghei. The series is described as follows: Antimalarial activity against blood schizont stage of Plasmodium berghei infected in mouse assessed as mean survival days of host at 40 mg/kg (reference value: 6.1 days). In kind it is functional.
Series [2] concerns Plasmodium cynomolgi. The experiment in a line: Antimalarial activity against sporozoite stage of Plasmodium cynomolgi infected in rhesus monkey assessed as radical curative activity at 0.125 mg/kg measured for 90 days. In kind it is functional, organism-based. Details: dose 0.125 mg/kg. The method, boiled down:
(§1)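 Rhesus monkeys infected by sporozoite inoculation of Plasmodium cynomolgi and dosed at the mg/kg levels given. Results are recorded as cures per number of animals, or as the day of relapse. An animal with no relapse within 90 days is counted as cured.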

Series [3] concerns Plasmodium berghei. The series is described as follows: Antimalarial activity against blood schizont stage of Plasmodium berghei infected in mouse assessed as complete disease cure at 640 mg/kg measured 60 days post infection infection. In kind it is functional, organism-based. Also noted: dose 640 mg/kg. In outline:
(§2)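 Mice infected with blood-stage Plasmodium berghei, five animals per group, following the Osdene et al. method. Cures are the number of mice alive 60 days after infection. Deaths before day 6 are scored as toxic. Activity is read as the increase in mean survival time over untreated controls, and a group counts as active when its MST exceeds twice the control MST.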

The subject of series [4] is Plasmodium berghei. The experiment in a line: Antimalarial activity against blood schizont stage of Plasmodium berghei infected in mouse assessed as complete disease cure at 320 mg/kg measured 60 days post infection infection. Details: dose 320 mg/kg. In kind it is functional, organism-based. In outline:
as §2

Series [5] has as its system Plasmodium berghei. The series is described as follows: Antimalarial activity against blood schizont stage of Plasmodium berghei infected in mouse assessed as mean survival days of host at 160 mg/kg (reference value: 6.1 days). In kind it is functional.
Series [6] relates to Plasmodium berghei. The experiment in a line: Antimalarial activity against blood schizont stage of Plasmodium berghei infected in mouse assessed as mean survival days of host at 80 mg/kg (reference value: 6.1 days). In kind it is functional.
Series [7] relates to Plasmodium cynomolgi. The series is described as follows: Antimalarial activity against sporozoite stage of Plasmodium cynomolgi infected in rhesus monkey assessed as radical curative activity at 0.5 mg/kg measured for 90 days. The format is functional, organism-based. Details: dose 0.5 mg/kg. The method, boiled down:
as §1

Series [8] concerns Plasmodium berghei. The series is described as follows: Antimalarial activity against blood schizont stage of Plasmodium berghei infected in mouse assessed as mean survival days of host at 20 mg/kg (reference value: 6.1 days). In kind it is functional.
The subject of series [9] is Plasmodium berghei. The experiment in a line: Antimalarial activity against blood schizont stage of Plasmodium berghei infected in mouse assessed as mean survival days of host at 640 mg/kg (reference value: 6.1 days). In kind it is functional.
The subject of series [10] is Plasmodium berghei. The series is described as follows: Antimalarial activity against blood schizont stage of Plasmodium berghei infected in mouse assessed as mean survival days of host at 320 mg/kg (reference value: 6.1 days). In kind it is functional.
Series [11] deals with Plasmodium cynomolgi. The experiment in a line: Antimalarial activity against sporozoite stage of Plasmodium cynomolgi infected in rhesus monkey assessed as radical curative activity at 10 mg/kg measured for 90 days. Also noted: dose 10 mg/kg. The format is functional, organism-based. In outline: as §1
Series [12] concerns Plasmodium cynomolgi. The series is described as follows: Antimalarial activity against sporozoite stage of Plasmodium cynomolgi infected in rhesus monkey assessed as radical curative activity at 1 mg/kg measured for 90 days. In kind it is functional, organism-based. Also noted: dose 1 mg/kg. The method, boiled down:
as §1

Series [13] has as its system Plasmodium cynomolgi. The series is described as follows: Antimalarial activity against sporozoite stage of Plasmodium cynomolgi infected in rhesus monkey assessed as radical curative activity at 0.25 mg/kg measured for 90 days. The format is functional, organism-based. Details: dose 0.25 mg/kg. The method, boiled down:
as §1

The subject of series [14] is Plasmodium cynomolgi. The experiment in a line: Antimalarial activity against sporozoite stage of Plasmodium cynomolgi infected in rhesus monkey assessed as radical curative activity at 0.75 mg/kg measured for 90 days. The format is functional, organism-based. Details: dose 0.75 mg/kg. The method, boiled down: as §1
For series [15], the system named is Mus musculus. The series is described as follows: Toxicity in mouse infected with blood schizont stage of Plasmodium berghei assessed as mortality at 320 mg/kg measured prior to 6th day. The format is organism-based. Conditions: in vivo. Details: dose 320 mg/kg. In outline: (§3)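 In P. berghei-infected mice, five per group, deaths occurring before day 6 after infection are recorded as drug-toxic deaths.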

Series [16] deals with Mus musculus. The series is described as follows: Toxicity in mouse infected with blood schizont stage of Plasmodium berghei assessed as mortality at 640 mg/kg measured prior to 6th day. Conditions: in vivo. Also noted: dose 640 mg/kg. The format is organism-based. The method, boiled down: as §3
Series [17] has as its system Mus musculus. The experiment in a line: Toxicity in mouse infected with blood schizont stage of Plasmodium berghei assessed as mortality at 160 mg/kg measured prior to 6th day. The format is organism-based. Details: dose 160 mg/kg. To be noted: in vivo. In outline: as §3

Survival and Activity data for five compounds are collected here from ChEMBL document CHEMBL3244096, “Modifications of primaquine as antimalarials. 1. 5-Phenoxy derivatives of primaquine” (J Med Chem, 1977).

Active and inactive are the calls of the source.

Consider `COc1cc(NC(C)CCCN)c2ncccc2c1Oc1ccc(F)cc1.O.O=C(O)CC(O)(CC(=O)O)C(=O)O` (configuration not stated), for which the Survival with Plasmodium berghei [1] came to 5.7 days; in the series on Plasmodium berghei [5], 8.9 days; in the series with Plasmodium berghei [6] it was 7.5 days; with Plasmodium berghei [8], 2.1 days. The outcome in the series on Plasmodium cynomolgi [2] and with Plasmodium cynomolgi [7] was inactive. For the same compound, the outcome in the series on Plasmodium berghei [3] and with Plasmodium berghei [4] was Active.

In the case of `COc1cc(NC(C)CCCN)c2ncccc2c1Oc1ccccc1.O.O=P(O)(O)O` (configuration not stated), the Survival with Plasmodium berghei [1] is 1.5 days; in the series on Plasmodium berghei [9] it was 9.9 days; in the series with Plasmodium berghei [5], 5.1 days; in the series with Plasmodium berghei [6], 1.7 days; with Plasmodium berghei [10], 7.5 days; with Plasmodium berghei [8], 0.3 days.

As for `COc1cc(NC(C)CCCN)c2ncccc2c1Oc1ccc(Cl)cc1` (configuration not stated), the Survival with Plasmodium berghei [1] amounted to 4.7 days; in the series on Plasmodium berghei [5], 7.1 days; in the series with Plasmodium berghei [6], 5.5 days; in the series on Plasmodium berghei [10], 8.1 days; in the series with Plasmodium berghei [8], 0.7 days. In addition, the result in the series on Plasmodium cynomolgi [11], in the series with Plasmodium cynomolgi [7] and with Plasmodium cynomolgi [12] was Active. In the series on Plasmodium cynomolgi [13], the outcome was inactive.

For `COc1cc(NC(C)CCCN)c2ncccc2c1Oc1ccc(NC(C)=O)cc1` (configuration not stated), the outcome in the series with Plasmodium cynomolgi [11], in the series on Plasmodium cynomolgi [2], in the series with Plasmodium cynomolgi [14], with Plasmodium cynomolgi [7], in the series with Plasmodium cynomolgi [12] and in the series on Plasmodium cynomolgi [13] was inactive.

For the compound `COc1cc(NC(C)CCCN)c2ncccc2c1` (configuration not stated) [PRIMAQUINE], the Survival amounted to 5 days in the series on Plasmodium berghei [1], 9.4 days with Plasmodium berghei [6] and 4 days with Plasmodium berghei [8]. In addition, the Activity entry with Mus musculus [15], in the series with Mus musculus [16] and with Mus musculus [17] was “Toxic” throughout. In the series on Plasmodium cynomolgi [14], the result was Active. The outcome in the series with Plasmodium cynomolgi [13] was inactive.
